Assay results published in ChEMBL document CHEMBL3813596, “Conformational Constraint of the Glycerol Moiety of Lysophosphatidylserine Affords Compounds with Receptor Subtype Selectivity” (J Med Chem, 2016).
Calls of active or inactive are those of the source. The rule behind the calls is not given here.

Columns and labels:
[1] = biological target: Probable G-protein coupled receptor 174 (Mus musculus) (UniProt Q3U507); assay: Agonist activity at mouse GPR174 expressed in HEK293FT cells after 1.5 hrs by alkaline phosphatase tagged-TGFalpha shedding assay; assay type: cell-based
Procedure, shortened: (§1)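 Transient transfection of HEK293 cells with AP-TGFα plus the mouse receptor. For GPR34, HEK293A cells also got a chimeric Gαq/i1 subunit; P2Y10 was run in HEK293A and GPR174 in HEK293FT. Cells were seeded 24 h post-transfection in 5 mM HEPES (pH 7.4) HBSS onto serial 3.2-fold compound dilutions (top final 32 μM or lower, limited by mock-cell signal). Ki16425 was present, and incubation ran 1.5 h.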

[2] = biological target: Putative P2Y purinoceptor 10 (Mus musculus) (UniProt Q8BFU7); assay: (§2) Agonist activity at mouse P2Y10 receptor expressed in HEK293A cells after 1.5 hrs by alkaline phosphatase tagged-TGFalpha shedding assay; assay type: cell-based; conditions: HEK293-A; procedure, shortened: as §1
[3] = biological target: Putative P2Y purinoceptor 10 (Mus musculus, UniProt Q8BFU7); assay: as §2; assay type: cell-based, HEK293-A; procedure, shortened: as §1
[4] = biological target: Probable G-protein coupled receptor 34 (Mus musculus) (UniProt Q9R1K6); assay: Intrinsic activity at mouse GPR34 expressed in HEK293A cells cotransfected with chimeric Galphaq/il after 1.5 hrs by alkaline phosphatase tagged-TGFalpha shedding assay relative to O-(Hydroxy(((2R,3R)-2-(((3-(2-((3-phenoxybenzyl)oxy)phenyl)-propanoyl)oxy)methyl)tetrahydro-2H-pyran-3-yl)oxy)phosphoryl)-L-serine; assay type: cell-based; conditions: HEK293-A
Procedure, shortened: (§3)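 It is a dimensionless estimate of agonist activity. The GPR34 assay used HEK293A cells with chimeric Gαq/i1 and a 1.5 h incubation; the P2Y10 assay used HEK293A cells.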

[5] = biological target: Putative P2Y purinoceptor 10 (Mus musculus) (UniProt Q8BFU7); assay: Intrinsic activity at mouse P2Y10 receptor expressed in HEK293A cells after 1.5 hrs by alkaline phosphatase tagged-TGFalpha shedding assay relative to diF-C3-ph-o-O-C11; assay type: cell-based; conditions: HEK293-A; procedure, shortened: as §3
[6] = biological target: Probable G-protein coupled receptor 34 (Mus musculus) (UniProt Q9R1K6); assay: (§4) Agonist activity at mouse GPR34 expressed in HEK293A cells cotransfected with chimeric Galphaq/il after 1.5 hrs by alkaline phosphatase tagged-TGFalpha shedding assay; assay type: cell-based; conditions: HEK293-A
[7] = biological target: Probable G-protein coupled receptor 34 (Mus musculus, UniProt Q9R1K6); assay: as §4; assay type: cell-based, HEK293-A
[8] = biological target: Putative P2Y purinoceptor 10 (Mus musculus) (UniProt Q8BFU7); assay: Agonist activity at mouse P2Y10 receptor expressed in rat McA-RH7777 cells assessed as induction of actin stress fiber formation at 100 nM after 30 mins by Alexa fluor 594-labelled phalloidin/DAPI staining based fluorescence microscopy; assay type: cell-based
Procedure, shortened: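 McA-RH7777 rat hepatoma cells stably expressing mouse P2Y10, or mock-infected, seeded on collagen I at 2.5 × 10^4 cells/well, grown 24 h in 10% FBS DMEM. Serum-starved 1 h in 0.01% BSA DMEM, stimulated 30 min. Fixed in 4% paraformaldehyde, Triton X-100 permeabilised, stained 1 h with Alexa 594-phalloidin (1.5 μg/mL) and DAPI (1 μg/mL). Scored by fluorescence imaging.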

Sequence of Probable G-protein coupled receptor 34 (Q9R1K6 whole entry): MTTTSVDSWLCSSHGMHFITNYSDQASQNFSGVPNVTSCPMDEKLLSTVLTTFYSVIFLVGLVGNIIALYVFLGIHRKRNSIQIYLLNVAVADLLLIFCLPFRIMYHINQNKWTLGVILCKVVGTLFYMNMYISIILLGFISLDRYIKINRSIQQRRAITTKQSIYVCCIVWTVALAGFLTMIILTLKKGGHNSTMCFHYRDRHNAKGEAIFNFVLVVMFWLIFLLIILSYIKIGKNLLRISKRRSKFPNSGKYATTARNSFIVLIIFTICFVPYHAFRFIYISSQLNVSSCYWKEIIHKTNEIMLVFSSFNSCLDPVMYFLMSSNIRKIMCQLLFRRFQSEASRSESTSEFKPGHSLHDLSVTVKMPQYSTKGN
Sequence of Probable G-protein coupled receptor 34 (Mus musculus) (Q9R1K6 whole entry): as above
Sequence of Probable G-protein coupled receptor 174 (Mus musculus) (Q3U507 whole entry): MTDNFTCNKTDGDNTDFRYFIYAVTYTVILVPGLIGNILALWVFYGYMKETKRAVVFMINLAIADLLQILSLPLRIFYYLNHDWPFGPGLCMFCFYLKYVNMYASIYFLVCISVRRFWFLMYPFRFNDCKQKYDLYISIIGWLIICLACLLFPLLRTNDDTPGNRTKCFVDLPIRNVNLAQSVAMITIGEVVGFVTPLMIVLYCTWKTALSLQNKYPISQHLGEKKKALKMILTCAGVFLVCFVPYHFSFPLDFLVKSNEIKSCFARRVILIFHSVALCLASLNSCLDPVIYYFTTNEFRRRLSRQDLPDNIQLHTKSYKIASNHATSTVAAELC
Sequence of Putative P2Y purinoceptor 10 (Q8BFU7 whole entry): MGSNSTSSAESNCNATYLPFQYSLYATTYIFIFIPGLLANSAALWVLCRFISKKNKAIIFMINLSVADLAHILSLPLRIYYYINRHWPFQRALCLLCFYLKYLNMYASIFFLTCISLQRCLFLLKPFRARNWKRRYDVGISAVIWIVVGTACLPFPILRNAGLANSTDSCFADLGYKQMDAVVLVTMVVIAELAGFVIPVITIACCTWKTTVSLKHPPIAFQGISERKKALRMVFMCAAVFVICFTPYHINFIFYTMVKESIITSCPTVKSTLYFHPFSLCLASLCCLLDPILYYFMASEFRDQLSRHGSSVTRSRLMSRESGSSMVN
Sequence of Putative P2Y purinoceptor 10 (Mus musculus) (Q8BFU7 whole entry): as above

Activity [1] | Emax [2] | EC50 ([3]; read-out: EC50) | Intrinsic activity [4] | Intrinsic activity [5] | Emax [6] | EC50 ([7]; read-out: EC50) | EC50 ([7]; hek293-a) | EC50 ([3]; hek293-a) | pEC50 [6] | Structure (SMILES) | Activity [8]
inactive | 10.6% | 470 nM | 0.41 | 0.0038 | 5.2% | 110 nM | – | – | – | CCCCCCCCCCCOc1ccccc1CCC(=O)OC[C@H]1OCCC[C@H]1OP(=O)(O)OC[C@H](N)C(=O)O | –
– | inactive | > 1000 nM | – | inactive | – | – | Not Active | – | – | CCCCCCCC/C=C\CCCCCCCC(=O)O[C@H]1C=CCO[C@@H]1COP(=O)(O)OC[C@H](N)C(=O)O | –
inactive | – | > 1000 nM | – | – | – | > 1000 nM | – | – | – | CCCCCCCC/C=C\CCCCCCCC(=O)O[C@@H]1CCCO[C@@H]1COP(=O)(O)OC[C@H](N)C(=O)O | –
– | inactive | > 1000 nM | – | inactive | – | 560 nM | – | – | – | CCCCCCCC/C=C\CCCCCCCC(=O)O[C@@H]1C=CCO[C@@H]1COP(=O)(O)OC[C@H](N)C(=O)O | –
– | 7.6% | 17 nM | – | 0.071 | – | – | Not Active | – | – | CCCCCCCCCCCOc1ccccc1CCC(=O)OC[C@H]1OCC=C[C@@H]1OP(=O)(O)OC[C@H](N)C(=O)O | Active
– | 11.5% | 450 nM | inactive | 0.004 | inactive | > 1000 nM | – | – | – | CCCCCCCC/C=C\CCCCCCCC(=O)OC[C@@H]1OCC=C[C@H]1OP(=O)(O)OC[C@@H](N)C(=O)O (single isomer, unassigned) | –
– | 12.4% | 42 nM | – | 0.05 | – | 510 nM | – | – | – | CCCCCCCCCCCOc1ccccc1CCC(=O)OC[C@H]1OCC=C[C@H]1OP(=O)(O)OC[C@H](N)C(=O)O | Active
inactive | – | – | 0.53 | – | 11.1% | 210 nM | – | Not Active | – | CCCCCCCC/C=C\CCCCCCCC(=O)OC[C@@H]1OCCC[C@@H]1OP(=O)(O)OC[C@@H](N)C(=O)O (single isomer, unassigned) | –
inactive | – | 450 nM | 1.03 | – | 8.7% | 100 nM | – | – | – | CCCCCCCC/C=C\CCCCCCCC(=O)OC[C@@H]1OCCC[C@H]1OP(=O)(O)OC[C@@H](N)C(=O)O (single isomer, unassigned) | –
– | inactive | > 1000 nM | inactive | inactive | inactive | > 1000 nM | – | – | – | CCCCCCCC/C=C\CCCCCCCC(=O)OC[C@@H]1OCC=C[C@@H]1OP(=O)(O)OC[C@@H](N)C(=O)O (single isomer, unassigned) | –
– | 11.5% | 330 nM | 0.25 | 0.0053 | 11.7% | 460 nM | – | – | – | N[C@@H](COP(=O)(O)O[C@H]1C=CCO[C@@H]1COC(=O)CCc1ccccc1OCc1cccc(Oc2ccccc2)c1)C(=O)O | –
– | inactive | > 1000 nM | inactive | inactive | inactive | – | Not Active | – | inactive | CCCCCCCCCCCOc1ccccc1CCC(=O)O[C@H]1C=CCO[C@@H]1COP(=O)(O)OCC(N)C(=O)O (single isomer, unassigned) | –
inactive | – | – | – | – | – | – | Not Active | Not Active | – | CCCCCCCC/C=C\CCCCCCCC(=O)O[C@H]1CCCO[C@@H]1COP(=O)(O)OC[C@H](N)C(=O)O | –
– | inactive | > 1000 nM | 0.2 | inactive | 12.4% | 600 nM | – | – | – | N[C@@H](COP(=O)(O)O[C@@H]1C=CCO[C@@H]1COC(=O)CCc1ccccc1OCc1cccc(Oc2ccccc2)c1)C(=O)O | –
inactive | 7.2% | 290 nM | inactive | 0.0098 | < 3% | – | Not Active | – | inactive | CCCCCCCCCCCOc1ccccc1CCC(=O)O[C@H]1CCCO[C@@H]1COP(=O)(O)OCC(N)C(=O)O (single isomer, unassigned) | –
– | inactive | > 1000 nM | inactive | inactive | inactive | > 1000 nM | – | – | – | CCCCCCCCCCCOc1ccccc1CCC(=O)O[C@@H]1C=CCO[C@@H]1COP(=O)(O)OCC(N)C(=O)O (single isomer, unassigned) | –
inactive | 7.5% | 610 nM | 0.082 | 0.002 | 5.3% | 640 nM | – | – | – | CCCCCCCCCCCOc1ccccc1CCC(=O)OC[C@H]1OCCC[C@@H]1OP(=O)(O)OC[C@H](N)C(=O)O | –
inactive | inactive | > 1000 nM | inactive | inactive | inactive | > 1000 nM | – | – | – | CCCCCCCCCCCOc1ccccc1CCC(=O)O[C@@H]1CCCO[C@@H]1COP(=O)(O)OCC(N)C(=O)O (single isomer, unassigned) | –

Further lines, the compound ahead of its results:

Structure (SMILES) | Activity [1] | Emax [2] | EC50 ([3]; read-out: EC50) | Intrinsic activity [4] | Intrinsic activity [5] | Emax [6] | EC50 ([7]; read-out: EC50) | EC50 ([7]; hek293-a) | EC50 ([3]; hek293-a) | pEC50 [6] | Activity [8]
CCCCCCCCCCCOc1ccccc1CCC(=O)OCc1ccc(OP(=O)(O)OC[C@H](N)C(=O)O)cc1 | – | inactive | > 1000 nM | – | inactive | – | – | Not Active | – | – | inactive
CCCCCCCCCCCOc1ccccc1CCC(=O)OCc1cccc(OP(=O)(O)OC[C@H](N)C(=O)O)c1 | – | 10.8% | 6.7 nM | – | 0.23 | – | – | Not Active | – | – | Active
N[C@@H](COP(=O)(O)OC[C@H]1OCCC[C@@H]1OC(=O)CCc1ccccc1OCc1cccc(Oc2ccccc2)c1)C(=O)O | inactive | inactive | > 1000 nM | inactive | inactive | inactive | > 1000 nM | – | – | – | –
CCCCCCCCCCCOc1ccccc1CCC(=O)OCc1ccccc1OP(=O)(O)OC[C@H](N)C(=O)O | – | 5.8% | 45 nM | 0.2 | 0.02 | 5.9% | 700 nM | – | – | – | Active
N[C@@H](COP(=O)(O)O[C@@H]1CCCO[C@@H]1COC(=O)CCc1ccc(OCc2cccc(Oc3ccccc3)c2)cc1)C(=O)O | – | inactive | > 1000 nM | – | inactive | – | – | Not Active | – | – | –
N[C@@H](COP(=O)(O)OC[C@H]1OCCC[C@H]1OC(=O)CCc1cccc(OCc2cccc(Oc3ccccc3)c2)c1)C(=O)O | – | inactive | > 1000 nM | – | inactive | – | – | Not Active | – | – | –
N[C@@H](COP(=O)(O)OC[C@H]1OCCC[C@H]1OC(=O)CCc1ccc(OCc2cccc(Oc3ccccc3)c2)cc1)C(=O)O | – | inactive | > 1000 nM | inactive | inactive | inactive | > 1000 nM | – | – | – | –
N[C@@H](COP(=O)(O)OC[C@H]1OCC=C[C@H]1OC(=O)CCc1ccccc1OCc1cccc(Oc2ccccc2)c1)C(=O)O | – | inactive | > 1000 nM | 0.86 | inactive | 16.5% | 180 nM | – | – | – | –
CCCCCCCC/C=C\CCCCCCCC(=O)OC[C@@H](O)COP(=O)(O)OC[C@H](N)C(=O)O | – | 12.5% | 25 nM | 0.33 | 0.073 | 9.5% | – | – | – | – | Active
N[C@@H](COP(=O)(O)O[C@H]1CCCO[C@@H]1COC(=O)CCc1ccccc1OCc1cccc(Oc2ccccc2)c1)C(=O)O | inactive | inactive | > 1000 nM | 0.24 | inactive | 9.8% | 340 nM | – | – | – | –
N[C@@H](COP(=O)(O)O[C@@H]1CCCO[C@@H]1COC(=O)CCc1cccc(OCc2cccc(Oc3ccccc3)c2)c1)C(=O)O | – | inactive | > 1000 nM | inactive | inactive | inactive | > 1000 nM | – | – | – | –
N[C@@H](COP(=O)(O)OC[C@H]1OCC=C[C@@H]1OC(=O)CCc1ccccc1OCc1cccc(Oc2ccccc2)c1)C(=O)O | – | inactive | > 1000 nM | inactive | inactive | inactive | > 1000 nM | – | – | – | –
